# Legend:
# [1] = Tmax in C57BL/6J mouse plasma at 100 mg/kg, po by LC-MS/MS analysis; format: ADME, organism-based
# Outline: (§1)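 Male mice given a single oral dose of 10, 30 or 100 mg/kg as a fine suspension in 10% or 20% hydroxypropyl-β-cyclodextrin (10 mL/kg). Plasma and brain collected (n=3/time point) and measured by LC-MS/MS. Non-compartmental analysis on mean concentrations; AUC dose-normalised. %F = normalised po AUCinf / normalised iv AUCinf.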
# [2] = AUC/dose in C57BL/6J mouse plasma at 30 mg/kg, po by LC-MS/MS analysis; format: ADME, organism-based; details: in vivo
# Outline: (§2)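 Male C57BL/6 mice, single oral dose as fine suspension in 10% or 20% hydroxypropyl-beta-cyclodextrin in water (10 mL/kg). Terminal cardiac-puncture plasma and saline-rinsed brain, n=3 per time point; brain homogenized in acetonitrile:water 3:1. LC-MS/MS with diclofenac IS; LLOQ 6 nM plasma, 21 nM brain. Composite non-compartmental analysis of mean concentrations; AUC normalized to actual dose.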
# [3] = Oral bioavailability in C57BL/6J mouse plasma at 10 mg/kg by LC-MS/MS analysis; format: ADME, organism-based; outline: as §1
# [4] = Ratio of AUC/dose in brain to plasma of C57BL/6J mouse at 10 mg/kg, po administered as single dose by LC-MS/MS analysis; format: ADME, organism-based; details: brain and plasma, read-out: BPR; outline: as §1
# [5] = Cmax/dose in C57BL/6J mouse plasma at 10 mg/kg, po by LC-MS/MS analysis; format: ADME, organism-based; details: in vivo; outline: as §2
# [6] = Unbound brain-to-plasma concentration ratio in C57BL/6J mouse at 3 mg/kg, iv administered as single dose by LC-MS/MS analysis; format: ADME, organism-based; details: brain and plasma, read-out: K(p,uu,brain)
# [7] = AUC/dose in C57BL/6J mouse brain at 30 mg/kg, po by LC-MS/MS analysis; format: ADME, organism-based; details: in vivo; outline: as §2
# [8] = AUC/dose in C57BL/6J mouse brain at 10 mg/kg, po by LC-MS/MS analysis; format: ADME, organism-based; details: in vivo; outline: as §2
# [9] = Cmax/dose in C57BL/6J mouse brain at 30 mg/kg, po by LC-MS/MS analysis; format: ADME, organism-based; details: in vivo; outline: as §2
# [10] = Cmax/dose in C57BL/6J mouse brain at 10 mg/kg, po by LC-MS/MS analysis; format: ADME, organism-based; details: in vivo; outline: as §2
# [11] = Unbound brain-to-plasma concentration ratio in C57BL/6J mouse at 30 mg/kg, po administered as single dose by LC-MS/MS analysis; format: ADME, organism-based; details: brain and plasma, read-out: K(p,uu,brain)
# [12] = Kinetic solubility in pH 7.4 PBS buffer by LC-UV assay; format: physicochemical; details: read-out: Kinetic_solubility
# Outline: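 Compound from a 10 mM DMSO stock diluted to a nominal 200 µM in 0.1 M potassium phosphate/0.8% NaCl pH 7.4 (2% DMSO final), n=2. Shaken 2 h at room temperature, then filtered. Filtrate quantified by LC-UV against 200 µM and 10 µM DMSO standards, with MS peak confirmation.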
# [13] = AUC/dose in C57BL/6J mouse brain at 100 mg/kg, po by LC-MS/MS analysis; format: ADME, organism-based; details: in vivo; outline: as §2
# [14] = AUC/dose in C57BL/6J mouse plasma at 3 mg/kg, iv administered as single dose by LC-MS/MS analysis; format: ADME, organism-based; details: in vivo
# Outline: (§3)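 Male C57BL/6 mice, single intravenous dose as solution in 10:50:40 DMSO:PEG400:H2O (5 mL/kg). Plasma by cardiac puncture and brain collected at set times, n=3 per time point. LC-MS/MS quantitation with diclofenac IS. Composite non-compartmental parameters from mean concentrations; C0 back-extrapolated from first two points; kel from at least last three concentrations; AUC dose-normalized.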
# [15] = Ratio of AUC/dose in brain to plasma of C57BL/6J mouse at 3 mg/kg, iv administered as single dose by LC-MS/MS analysis; format: ADME, organism-based; details: brain and plasma, read-out: BPR
# Outline: (§4)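 Male mice given a single iv dose of 3 mg/kg in 10:50:40 DMSO:PEG400:H2O (5 mL/kg). Plasma (cardiac puncture) and brain collected, n=3 per time point, and measured by LC-MS/MS. Non-compartmental parameters from mean concentrations, with C0 back-extrapolated; AUC by linear trapezoidal method, dose-normalised.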
# [16] = Cmax/dose in C57BL/6J mouse brain at 100 mg/kg, po by LC-MS/MS analysis; format: ADME, organism-based; details: in vivo; outline: as §2
# [17] = AUC/dose in C57BL/6J mouse plasma at 100 mg/kg, po by LC-MS/MS analysis; format: ADME, organism-based; details: in vivo; outline: as §2
# [18] = Tmax in C57BL/6J mouse brain at 30 mg/kg, po by LC-MS/MS analysis; format: ADME, organism-based; outline: as §1
# [19] = Cmax/dose in C57BL/6J mouse plasma at 100 mg/kg, po by LC-MS/MS analysis; format: ADME, organism-based; details: in vivo; outline: as §2
# [20] = Oral bioavailability in C57BL/6J mouse plasma at 100 mg/kg by LC-MS/MS analysis; format: ADME, organism-based; outline: as §1
# [21] = Tmax in C57BL/6J mouse plasma at 10 mg/kg, po by LC-MS/MS analysis; format: ADME, organism-based; outline: as §1
# [22] = Unbound brain-to-plasma concentration ratio in C57BL/6J mouse at 10 mg/kg, po administered as single dose by LC-MS/MS analysis; format: ADME, organism-based; details: brain and plasma, read-out: K(p,uu,brain)
# [23] = Ratio of AUC/dose in brain to plasma of C57BL/6J mouse at 30 mg/kg, po administered as single dose by LC-MS/MS analysis; format: ADME, organism-based; details: brain and plasma, read-out: BPR; outline: as §1
# [24] = Ratio of AUC/dose in brain to plasma of C57BL/6J mouse at 100 mg/kg, po administered as single dose by LC-MS/MS analysis; format: ADME, organism-based; details: brain and plasma, read-out: BPR; outline: as §1
# [25] = Tmax in C57BL/6J mouse brain at 10 mg/kg, po by LC-MS/MS analysis; format: ADME, organism-based; outline: as §1
# [26] = Tmax in C57BL/6J mouse plasma at 30 mg/kg, po by LC-MS/MS analysis; format: ADME, organism-based; outline: as §1
# [27] = AUC/dose in C57BL/6J mouse brain at 3 mg/kg, iv administered as single dose by LC-MS/MS analysis; format: ADME, organism-based; details: in vivo; outline: as §3
# [28] = AUC/dose in C57BL/6J mouse plasma at 10 mg/kg, po by LC-MS/MS analysis; format: ADME, organism-based; details: in vivo; outline: as §2
# [29] = Oral bioavailability in C57BL/6J mouse plasma at 30 mg/kg by LC-MS/MS analysis; format: ADME, organism-based; outline: as §1
# [30] = Volume of distribution at steady state in C57BL/6J mouse at 3 mg/kg, iv administered as single dose by LC-MS/MS analysis; format: ADME, organism-based; details: in vivo, read-out: Vdss; outline: as §4
# [31] = Unbound brain-to-plasma concentration ratio in C57BL/6J mouse at 100 mg/kg, po administered as single dose by LC-MS/MS analysis; format: ADME, organism-based; details: brain and plasma, read-out: K(p,uu,brain)
# [32] = Cmax/dose in C57BL/6J mouse plasma at 30 mg/kg, po by LC-MS/MS analysis; format: ADME, organism-based; details: in vivo; outline: as §2
# [33] = Tmax in C57BL/6J mouse brain at 100 mg/kg, po by LC-MS/MS analysis; format: ADME, organism-based; outline: as §1
# [34] = Distribution coefficient, logD of compound at pH 7.4; format: physicochemical; details: octanol/water
compound,measurement,setting,value
COc1ccc2c(c1)Cc1cccc(-c3cc(=O)cc(N4CCOCC4)o3)c1S2,Tmax,[1],15 min
same,AUC/dose,[2],3000 nM·kg·h/mg
same,bioavailability,[3],89%
same,Kp,[4],1.3
same,Cmax/dose,[5],850 nM·kg/mg
same,Kp uu,[6],0.44
same,AUC/dose,[7],3300 nM·kg·h/mg
same,AUC/dose,[8],3200 nM·kg·h/mg
same,Cmax/dose,[9],880 nM·kg/mg
same,Cmax/dose,[10],950 nM·kg/mg
same,Kp uu,[11],0.37
same,solubility kinetic,[12],11 µg/mL
same,AUC/dose,[13],2600 nM·kg·h/mg
same,AUC/dose,[14],2700 nM·kg·h/mg
same,Kp,[15],1.3
same,Cmax/dose,[16],850 nM·kg/mg
same,AUC/dose,[17],1800 nM·kg·h/mg
same,Tmax,[18],30 min
same,Cmax/dose,[19],450 nM·kg/mg
same,bioavailability,[20],67%
same,Tmax,[21],60 min
same,Kp uu,[22],0.45
same,Kp,[23],1.1
same,Kp,[24],1.4
same,Tmax,[25],60 min
same,Tmax,[26],15 min
same,AUC/dose,[27],3500 nM·kg·h/mg
same,AUC/dose,[28],2400 nM·kg·h/mg
same,bioavailability,[29],111%
same,Vd,[30],1.6 L/kg
same,Kp uu,[31],0.49
same,Cmax/dose,[32],890 nM·kg/mg
same,Tmax,[33],60 min
CC(C)(O)C1CCN(CCOc2ccc3c(c2)Cc2cccc(-c4cc(=O)cc(N5CCOCC5)o4)c2S3)CC1,Kp uu,[6],0.05
same,solubility kinetic,[12],101 µg/mL
same,AUC/dose,[14],950 nM·kg·h/mg
same,Kp,[15],0.1
same,AUC/dose,[27],120 nM·kg·h/mg
same,Vd,[30],4.2 L/kg
COc1ccc2c(c1)C1(CCOCC1)c1cccc(-c3cc(=O)cc(N4CCOCC4)o3)c1S2,Kp uu,[6],0.12
same,solubility kinetic,[12],33 µg/mL
same,AUC/dose,[14],1500 nM·kg·h/mg
same,Kp,[15],0.5
same,AUC/dose,[27],700 nM·kg·h/mg
same,Vd,[30],3 L/kg
O=c1cc(-c2cccc3c2Sc2ccc(OC4COC4)cc2C3)oc(N2CCOCC2)c1,Kp uu,[6],0.07
same,solubility kinetic,[12],25 µg/mL
same,AUC/dose,[14],1900 nM·kg·h/mg
same,Kp,[15],0.2
same,AUC/dose,[27],450 nM·kg·h/mg
same,Vd,[30],1.6 L/kg
COC[C@H]1c2cc(OC)ccc2Sc2c(-c3cc(=O)cc(N4CCOCC4)o3)cccc21,Kp uu,[6],0.18
same,solubility kinetic,[12],67 µg/mL
same,AUC/dose,[14],960 nM·kg·h/mg
same,Kp,[15],0.4
same,AUC/dose,[27],430 nM·kg·h/mg
same,Vd,[30],3 L/kg
C[C@H](CN1C[C@@H](C)O[C@@H](C)C1)Oc1ccc2c(c1)Cc1cccc(-c3cc(=O)cc(N4CCOCC4)o3)c1S2,Kp uu,[6],0.03
same,solubility kinetic,[12],30 µg/mL
same,AUC/dose,[14],1100 nM·kg·h/mg
same,Kp,[15],0.1
same,AUC/dose,[27],110 nM·kg·h/mg
same,Vd,[30],2.3 L/kg
O=c1cc(-c2cccc3c2Sc2ccc(O[C@@H]4CCN(CC(F)F)C4)cc2C3)oc(N2CCOCC2)c1,Kp uu,[6],0.05
same,solubility kinetic,[12],7 µg/mL
same,AUC/dose,[14],1600 nM·kg·h/mg
same,Kp,[15],0.2
same,AUC/dose,[27],380 nM·kg·h/mg
same,Vd,[30],2.6 L/kg
C[C@@H]1CN(CC(=O)Nc2ccc3c(c2)Cc2cccc(-c4cc(=O)cc(N5CCOCC5)o4)c2S3)C[C@H](C)O1,logD,[34],4.5
same,solubility kinetic,[12],46 µg/mL
COC[C@@H](C)Oc1ccc2c(c1)Cc1cccc(-c3cc(=O)cc(N4CCOCC4)o3)c1S2,Kp uu,[6],0.14
same,solubility kinetic,[12],22 µg/mL
same,AUC/dose,[14],1600 nM·kg·h/mg
same,Kp,[15],0.4
same,AUC/dose,[27],680 nM·kg·h/mg
same,Vd,[30],1.9 L/kg
O=c1cc(-c2cccc3c2Sc2ccc(OCC4CCOCC4)cc2C3)oc(N2CCOCC2)c1,solubility kinetic,[12],< 2 µg/mL
C[C@@H](CN1CCOC2(CC2)C1)Oc1ccc2c(c1)Cc1cccc(-c3cc(=O)cc(N4CCOCC4)o3)c1S2,solubility kinetic,[12],26 µg/mL

# — ChEMBL document CHEMBL4680114, “Optimization of Potent and Selective Ataxia Telangiectasia-Mutated Inhibitors Suitable for a Proof-of-Concept Study in Huntington's Disease Models” (J Med Chem, 2019)
